Assay results: PMC8653574 (Bioorganic & medicinal chemistry letters, 2018)
“Also recorded” adds a separate entry of the source.

Tests used:
Type in all cases: cell-based, human
C4–2 cells [1] = assay: Acridine orange/ethidium bromide; settings: 48 h incubation
Procedure, shortened: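 C4–2 cells were double-stained with acridine orange, which marks live and dead cells, and ethidium bromide, which marks dead cells only. Cell morphology was then examined to tell apoptosis from necrosis.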

[2] = test system: PARP1 cleavage in C4–2 cells; assay: PARP1 cleavage assay; settings: C4–2 cells treated with compound
C4–2 cells [3] = assay: DNA ladder; settings: 10 μM, 48 h
C4–2 cells [4] = assay: Wound healing; settings: 12 h, 24 h and 48 h
Procedure, shortened: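 A scratch was made in a C4–2 monolayer. The wounded cells were incubated for a further 12, 24 and 48 h. Images were taken at the start and at each interval to assess migration.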

[5] = test system: reactive oxygen species (ROS) in C4–2 cells; assay: ROS accumulation by DCFDA staining; settings: 10 μM, 48 h
Procedure, shortened: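 C4–2 cells were left untreated or exposed for 48 h to test compound at 10 μM or H2O2 at 10 μM as positive control. Intracellular ROS was stained with DCFDA and quantified.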

Row | Compound | AO/EB staining: mode of cell death (C4–2 cells [1]) | PARP1 cleavage (cleaved PARP level) [2] | DNA ladder formation (C4–2 cells [3]) | inhibition of cell migration (C4–2 cells [4]) | ROS level (DCFDA staining) [5]
1 | COc1ccc2c(C3CC(c4ccncc4)=NO3)c[nH]c2c1 (stereo not drawn) [6c] | triggered apoptosis | induced apoptosis | triggered the formation of DNA ladder | potently inhibit C4–2 cell migration; also recorded: strong anti-cell motility property | 
2 | Cc1c(C2CC(c3ccncc3)=NO2)c2ccccc2n1Cc1ccc(Cl)cc1 (stereo not drawn) [6i] | triggered apoptosis | induced apoptosis | triggered the formation of DNA ladder | potently inhibit C4–2 cell migration; also recorded: strong anti-cell motility property | 
3 | H2O2 |  |  |  |  | high DCFDA staining
